Laboratory results reported in publication PMC8245858 (Acta Pharmaceutica Sinica. B, 2021).

Key:
MGC-803 xenograft = test: Gastric cancer cell line-derived xenograft; format: in vivo, nude mice; details: for pathologic examination of heart, liver, spleen, lung and kidney: compared with the saline group, end of treatment
Summary of the method: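 Male nude mice (6–8 weeks) get MGC-803 cells subcutaneously in the right flank. Body weight recorded every two days. After final dose, liver, kidney, lung, heart and spleen taken for histopathology.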

[1] = Caco-2 permeability assay; format: in vitro ADME, human; details: human; for efflux ratio: Caco-2; for Papp: Mean ± RSD, n = 2
[2] = tested on: gastric cancer cell lines MGC-803, HGC-27, SGC-7901, MKN-45, AGS and BGC-823; test: Cell proliferation by sulforhodamine B; format: cell-based, human; details: 72 h
Summary of the method: (§1)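 SRB assay after 72 h exposure. OD read at compound addition (ODstart) is subtracted: relative growth = (ODtreated − ODstart)/(ODcontrol − ODstart); inhibitory rate (%) = (ODcontrol − ODtreated)/(ODcontrol − ODstart) × 100. GI50 obtained per cell line. Mean ± SD (n = 3), three independent experiments, biological duplicates.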

MGC-803 cells [3] = test: Cell cycle, PI staining and flow cytometry; format: cell-based, human; details: MGC-803, 48 h
Summary of the method: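 MGC-803 cells exposed to test compound for 48 h, stained with PI and analysed by flow cytometry with quantification. Mean ± SD (n = 3) from three independent experiments with biological duplicates.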

[4] = Pharmacokinetic parameters in rats; format: in vivo; details: male, SD, rat, plasma, iv, 20 mg/kg
Summary of the method: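 Study run by a contract laboratory in male SD rats, n = 3. Parameters taken from mean plasma concentration–time curves.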

MGC-803 and MKN-45 cells [5] = test: Lipid peroxidation using C11-BODIPY581/591; format: cell-based, human; details: 6 h
Summary of the method: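 After 6 h exposure in 6-well plates, cells are collected and resuspended in PBS with 2 μmol/L C11-BODIPY581/591 for 30 min at 37 °C, then read by flow cytometry. For MGC-803: three independent experiments with biological duplicates, one-way ANOVA.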

[6] = Metabolic stability in mouse liver microsomes; format: in vitro ADME
[7] = Metabolic stability in dog liver microsomes; format: in vitro ADME
SLC7A11 = test: qRT-PCR of SLC7A11 mRNA; format: cell-based, human; details: MGC-803 and MKN-45 cells, 24 h
MGC-803 cells [8] = test: Intracellular ROS, DCFH-DA staining, flow cytometry; format: cell-based, human; details: 24 h
Summary of the method: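 MGC-803 cells exposed to test compound with or without N-acetylcysteine for 24 h, stained with DCFH-DA and analysed by flow cytometry. Groups compared by two-way ANOVA.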

GPX4 [9] = test: GPX4 expression in PDX tumor tissues by IHC; format: in vivo, NOD-SCID mice; details: sensitive PDX models PDX-01, PDX-02 and PDX-03, end of treatment
MGC-803 and MKN-45 cells [10] = test: Intracellular ferrous iron; format: cell-based, human; details: 24 h
Summary of the method: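 Cells in 60-mm dishes exposed to test compound for 24 h, alone or with 3-MA. Cells are then collected and homogenised in iron assay buffer, and ferrous iron is measured with a commercial iron assay kit per the maker's protocol. Mean ± SD (n = 3), three independent experiments, biological duplicates.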

[11] = Metabolic stability in human liver microsomes; format: in vitro ADME
[12] = Metabolic stability in rat liver microsomes; format: in vitro ADME
[13] = Metabolic stability in monkey liver microsomes; format: in vitro ADME
GES1 = test: Cell proliferation by SRB assay, gastric epithelial cell line; format: cell-based, human; details: 72 h
Summary of the method: as §1

Caco-2 monolayer = test: Caco-2 permeability assay; format: in vitro ADME, human; details: from A to B
GPX4 [14] = test: qRT-PCR of GPX4 mRNA; format: cell-based, human; details: MGC-803 and MKN-45 cells, 24 h
[15] = Caco-2, Papp (A‒B), direction A‒B
[16] = Caco-2, Papp (B‒A), direction B‒A

Which “pathologic examination of heart, liver, spleen, lung and kidney” value (MGC-803 xenograft) does the source give for O=c1[nH]cc(F)c(=O)[nH]1 [Compound 5-FU, 5-fluorouracil, reference compound] here?
The value was “no observed adverse effects”.

Which efflux ratio [1] does the source give for C[C@H]1O[C@@H](O[C@H]2[C@@H](O)C[C@H](O[C@H]3[C@@H](O)C[C@H](O[C@H]4CC[C@@]5(C)[C@H](CC[C@@H]6[C@@H]5C[C@@H](O)[C@]5(C)[C@@H](C7=CC(=O)OC7)CC[C@]65O)C4)O[C@@H]3C)O[C@@H]2C)C[C@H](O)[C@@H]1O [Digoxin] here?
Its efflux ratio is 197.

And the Papp [1, 15]?
The Papp was 0.13 ± 0.02 ×10⁻⁶ cm/s.

And the Papp [1, 16]?
Its Papp is 24.7 ± 0.1 ×10⁻⁶ cm/s.

With CC(C)Oc1ccc(C(=O)Cn2ccnc2)cc1-n1c(CN2CCN(C(=O)COc3ccc(Cl)cc3)CC2)nc2ccccc2c1=O [IKE, imidazole ketone erastin, reference compound] as the compound, how does the “effect on cell growth, compound alone” value ([2]; MGC-803 and MKN-45 cells, SRB) read?
The value was “no effect”.

What does the source list for CC(C)NCC(O)COc1cccc2ccccc12 (centres unmarked) [Propranolol]?
efflux ratio [1]: 0.7; Papp [1, 15]: 28.3 ± 0.43 ×10⁻⁶ cm/s; Papp [1, 16]: 18.5 ± 0.3 ×10⁻⁶ cm/s

Which “cell population in the G2/M phase” value (MGC-803 cells [3]) does the source give for C=C1C(=O)[C@@]23C(C(=O)C[C@@H]1[C@H]2OC(=O)[C@@H](N)C(C)C)[C@]12CCCC(C)(C)C1C[C@H]3OC2=O (stereo partly drawn) [a2, (6R,6aR,9S,11bS,14R)-4,4-Dimethyl-8-methylene-7,11,12-trioxododecahydro-1H-6,11b-(epoxymethano)-6a,9-methanocyclohepta[a]naphthalen-14-yl valinate] here?
The value was “significantly increased”.

And the AUC(0-inf) [4]?
The AUC(0-inf) was 14800 ± 1330 ng·h/mL.

And the AUC(0-t) [4]?
The AUC(0-t) was 14800 ± 1320 ng·h/mL.

What about the Cmax [4] of the same compound?
Its Cmax is 18300 ± 1420 ng/mL.

What about the MRT last [4] of the same compound?
Its MRT last is 92.4 ± 7.8 min.

And the Vd [4]?
Its Vd is 7.73 ± 1.46 L/kg.

What about the half-life [4] of the same compound?
Its half-life is 236 ± 28.8 min.

What about the “lipid ROS production” value (MGC-803 and MKN-45 cells [5]) of the same compound?
The value was “dose-dependently elevated”.

And the half-life at 1 μmol/L [6]?
The half-life at 1 μmol/L was 23.7 min.

What about the microsomal CLint at 1 μmol/L [6] of the same compound?
The microsomal CLint at 1 μmol/L was 146 µL/min/mg.

What about the half-life at 1 μmol/L [7] of the same compound?
Its half-life at 1 μmol/L is 32.2 min.

And the microsomal CLint at 1 μmol/L [7]?
The microsomal CLint at 1 μmol/L was 108 µL/min/mg.

What about the GI50 ([2]; Homo sapiens) of the same compound?
The GI50 was 880 to 3330 nM.

What about the “mRNA level of SLC7A11” value (SLC7A11) of the same compound?
The value was “increased”.

What about the “level of ROS” value (MGC-803 cells [8]) of the same compound?
The value was “markedly elevated”.

What about the “expression of GPX4 in tumor tissues” value (GPX4 [9]) of the same compound?
The value was “decreased expression of GPX4”.

What about the ferrous iron accumulation (MGC-803 and MKN-45 cells [10]) of the same compound?
The ferrous iron accumulation was “significantly increased”.

What about the half-life at 1 μmol/L [11] of the same compound?
The half-life at 1 μmol/L was 34.9 min.

What about the microsomal CLint at 1 μmol/L [11] of the same compound?
Its microsomal CLint at 1 μmol/L is 99.4 µL/min/mg.

And the half-life at 1 μmol/L [12]?
Its half-life at 1 μmol/L is 31.2 min.

What about the microsomal CLint at 1 μmol/L [12] of the same compound?
The microsomal CLint at 1 μmol/L was 111 µL/min/mg.

And the half-life at 1 μmol/L [13]?
Its half-life at 1 μmol/L is 23.5 min.

What about the microsomal CLint at 1 μmol/L [13] of the same compound?
Its microsomal CLint at 1 μmol/L is 148 µL/min/mg.

And the tumor growth (MGC-803 xenograft; 5, 10, 20 mg/kg once a day for 21 days, tail vein injection)?
The tumor growth was “dose- and time-dependently inhibited tumor growth”.

And the “anti-tumor efficacy compared with 5-FU (15 mg/kg)” value (MGC-803 xenograft; a2 at 10 or 20 mg/kg, once a day for 21 days)?
The value was “more potent than that of the positive control drug 5-FU”.

And the “pathologic examination of heart, liver, spleen, lung and kidney” value (MGC-803 xenograft)?
Its value is “no observed adverse effects”.

And the “effect on mouse body weight” value (MGC-803 xenograft; once a day for 21 days, compared to 5-FU)?
Its value is “fewer effect”.

And the “GI50 in GES1 relative to gastric cancer cells” value (GES1)?
Its value is “at least five-fold higher”.

And the efflux ratio [1]?
Its efflux ratio is 0.2.

And the Papp [1, 15]?
The Papp was 16.1 ± 1.01 ×10⁻⁶ cm/s.

What about the Papp [1, 16] of the same compound?
Its Papp is 3.3 ± 0.3 ×10⁻⁶ cm/s.

And the “permeability class against the Caco-2 monolayer” value (Caco-2 monolayer)?
The value was “moderately permeable compound”.

And the “mRNA level of GPX4” value (GPX4 [14])?
Its value is “dose-dependently reduced”.
